Active and inactive are the calls of the source. The rule behind the calls is not given here.
What was measured:
MDA-MB-231 [1] = test: Cell cycle arrest in human MDA-MB-231 cells assessed as accumulation at S phase at 2.5 uM after 24 hrs by propidium iodide staining-based flow cytometric analysis; format: functional
How it was run: (§1)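 Cells (2–3×10⁵) exposed to test compound at 0, 1 or 2.5 μM for 24 h. Trypsinized, PBS-washed, fixed in 95% ethanol at 4 °C overnight, RNAse-treated, propidium iodide-stained. DNA content measured by flow cytometry for phase distribution.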

MCF7 [2] = test: Cell cycle arrest in human MCF7 cells assessed as accumulation at G2/M phase at 2.5 uM after 24 hrs by propidium iodide staining-based flow cytometric analysis; format: functional; how it was run: as §1
MDA-MB-231 [3] = test: Cell cycle arrest in human MDA-MB-231 cells assessed as accumulation at G2/M phase at 2.5 uM after 24 hrs by propidium iodide staining-based flow cytometric analysis; format: functional; how it was run: as §1
MDA-MB-231 [4] = test: Induction of apoptosis in human MDA-MB-231 cells after 48 hrs by annexin V-FITC/propidium iodide staining-based flow cytometric analysis; format: functional, cell-based
How it was run: (§2)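 Treatment of 2–3×10⁵ cells with compound at 0, 1 or 5 μM for 48 h. Media plus cells collected, washed in serum-free medium, resuspended in Annexin V binding buffer. Stained with annexin V-FITC and propidium iodide 15 min in the dark at room temperature, then flow cytometry. Early (annexin only) and late (annexin+PI) apoptotic cells counted. Apoptotic index vs untreated cells. Means ± S.D., Student's t-test vs DMSO control.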

MCF7 [5] = test: Induction of apoptosis in human MCF7 cells after 48 hrs by annexin V-FITC/propidium iodide staining-based flow cytometric analysis; format: functional, cell-based; how it was run: as §2
MCF-10A = test: Cytotoxicity against human MCF10A cells assessed as growth inhibition after 72 hrs by MTT assay; format: cell-based
How it was run: (§3)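 3×10³ cells/well exposed 72 h to compound at 0, 1, 5, 10, 25, 50 μM, DMSO as vehicle control. MTT (5 mg/mL solution) added for 2–4 h at 37°C. Formazan dissolved in DMSO, absorbance read at 570 nm. Viability is mean OD relative to DMSO wells. IC50 from three separate experiments.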

MCF7 [6] = test: Cytotoxicity against human MCF7 cells assessed as growth inhibition after 72 hrs by MTT assay; format: functional, cell-based; conditions: MCF7, 72 h; how it was run: as §3
MDA-MB-231 [7] = test: Cell cycle arrest in human MDA-MB-231 cells assessed as accumulation at S phase after 24 hrs by propidium iodide staining-based flow cytometric analysis; format: functional; how it was run: as §1
MCF7 [8] = test: Induction of apoptosis in human MCF7 cells assessed as apoptotic index at 5 uM after 48 hrs by annexin V-FITC/propidium iodide staining-based flow cytometric analysis relative to control; format: functional; how it was run: as §2
MDA-MB-231 [9] = test: Cell cycle arrest in human MDA-MB-231 cells assessed as accumulation at G2/M phase after 24 hrs by propidium iodide staining-based flow cytometric analysis; format: functional; how it was run: as §1
MDA-MB-231 [10] = test: Cytotoxicity against human MDA-MB-231 cells assessed as growth inhibition after 72 hrs by MTT assay; format: functional, cell-based; conditions: MDA-MB-231, 72 h; how it was run: as §3
MCF7 [11] = test: Cell cycle arrest in human MCF7 cells assessed as accumulation at G2/M phase after 24 hrs by propidium iodide staining-based flow cytometric analysis; format: functional; how it was run: as §1
MDA-MB-231 [12] = test: Induction of apoptosis in human MDA-MB-231 cells assessed as apoptotic index at 5 uM after 48 hrs by annexin V-FITC/propidium iodide staining-based flow cytometric analysis relative to control; format: functional; how it was run: as §2

Row | Compound | IC50 (MCF-10A) [µM] | IC50 (MCF7 [6]) [µM] | IC50 (MDA-MB-231 [10]) [µM] | further results
1 | C=C1C(=O)O[C@H]2C[C@H](C)[C@@]34C[C@@]5(C(=O)O[C@H]6C[C@@H](C)[C@@H]7[C@@H](OC(C)=O)C[C@H](O)[C@@]7(C)C[C@@H]65)[C@@H](C(C)=C3C[C@H]12)[C@@H]4O | 27.9 | 1.6 | 2.8 | Activity (MDA-MB-231 [1]): Active; Activity (MCF7 [2]): Active; Activity (MDA-MB-231 [3]): Active; Activity (MDA-MB-231 [4]): Dose-dependent effect; Activity (MCF7 [5]): Dose-dependent effect; Activity (MDA-MB-231 [7]): Dose-dependent effect; fold change (FC) (MCF7 [8]): 7.6; Activity (MDA-MB-231 [9]): Dose-dependent effect; Activity (MCF7 [11]): Dose-dependent effect; fold change (FC) (MDA-MB-231 [12]): 14.2
2 | C=C1C(=O)O[C@@H]2CC(C)=C3[C@@H](C[C@H]12)[C@](C)(O)C[C@@H]3O | > 50 | > 50 | > 50 | –
3 | C=C1C(=O)O[C@@H]2/C=C(\C)CC/C=C(\CO)C[C@@H](O)[C@@H]12 [DEACETYLOVATIFOLIN] | 45.7 | 6.9 | 13.8 | –
4 | C=C1C[C@@H]2OC(=O)C(=C)[C@H]2C[C@@H]2[C@@H]1[C@@H](O)C[C@@]2(C)O | > 50 | 13.7 | 21.1 | –
5 | C=C1C(=O)O[C@H]2C[C@H](C)[C@@]34C[C@@]5(C(=O)O[C@H]6/C=C(\C)CC/C=C(\CO)C[C@H](O)[C@@H]65)[C@@H](C(C)=C3C[C@H]12)[C@@H]4OC(C)=O | 26.4 | 3.7 | 5.7 | –
6 | C=C1C(=O)O[C@H]2C[C@H](C)[C@@]34C[C@@]5(C(=O)O[C@H]6C=C(C)[C@H]7[C@@H](OC(C)=O)C[C@@](C)(O)[C@@H]7C[C@@H]65)[C@@H](C(C)=C3C[C@H]12)[C@@H]4O | > 50 | 7.8 | 16.5 | –
7 | C=C1C(=O)O[C@@H]2CC(C)=C3[C@@H](OC(C)=O)C[C@@](C)(O)[C@@H]3[C@@H](O)[C@H]12 | > 50 | > 50 | > 50 | –
8 | C=C1C(=O)O[C@@H]2CC(C)=C3[C@@H](OC(C)=O)C[C@@](C)(O)[C@@H]3C[C@H]12 [INUCHINENOLIDE B] | > 50 | 15.5 | 25.8 | –
9 | CC(=O)O[C@H]1C(=O)[C@@]2(C)[C@H]([C@H](OC(=O)c3ccccc3)[C@]3(O)C[C@H](OC(=O)[C@H](O)[C@@H](NC(=O)c4ccccc4)c4ccccc4)C(C)=C1C3(C)C)[C@]1(OC(C)=O)CO[C@@H]1C[C@@H]2O [PACLITAXEL] | 0.427 | 0.0752 | 0.087 | –
10 | C=C1C(=O)O[C@@H]2C[C@H](C)[C@@H]3[C@@H](OC(C)=O)C[C@H](O)[C@@]3(C)C[C@H]12 | > 50 | 6.7 | 12.9 | –
11 | C[C@@H]1C2=C[C@H]3[C@@H](C[C@@]2(C)CC[C@@H]1O)OC(=O)[C@@H]3C | > 50 | > 50 | > 50 | –
12 | C=C1C(=O)O[C@H]2C=C(C)[C@@H]3[C@@H]([C@@H](O)[C@H]12)[C@](C)(O)C[C@@H]3OC(C)=O | > 50 | 6.2 | 11.4 | –
13 | C=C1C(=O)O[C@H]2C[C@H](C)[C@H]3[C@@H](O)C[C@@](C)(O)[C@@]34O[C@H]4[C@H]12 | > 50 | > 50 | > 50 | –
14 | CC(=O)O[C@H]1C=C(CCO)[C@@H](C)C[C@H]2OC(=O)[C@@H](C)[C@@H]12 | > 50 | > 50 | > 50 | –
15 | C=C1C(=O)O[C@H]2C[C@H](C)[C@@]34C[C@@]5(C(=O)O[C@H]6C=C(C)[C@H]7[C@@H](OC(C)=O)C[C@@](C)(O)[C@@H]7C[C@@H]65)[C@@H](C(C)=C3C[C@H]12)[C@@H]4OC(C)=O | > 50 | 3.4 | 10.7 | –
16 | C=C1C(=O)O[C@H]2C[C@@H](C)[C@@H]3C=CC(=O)[C@@]3(C)[C@@H](OC(C)=O)[C@H]12 [BIGELOVIN] | 26 | 2.1 | 2.3 | –

Reference: ChEMBL document CHEMBL2424606, “Selective cytotoxicity, inhibition of cell cycle progression, and induction of apoptosis in human breast cancer cells by sesquiterpenoids from Inula lineariifolia Turcz” (Eur J Med Chem, 2013)
